Compound activity (PubChem BioAssay)
UBC9 SUMO inh – inhibitors of human SUMOylation (UBC9). P63279. HTRF SUMOylation assay, SAE1/SAE2 + UBC9, in vitro. inhibition, % at 35 µM. 290,000 tested, 0.36% active; in the data active = inhibition above about 50%, passing the limit was not always enough
PfGluPho inh – PfG6PD (Plasmodium falciparum) enzyme inhibition; inhibition, % at 20 µM; 350,000 tested, 0.78% active; PfGluPho enzyme, NADPH resazurin-diaphorase fluorescence;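 active = inhibition reaching at least a set limit at 20 µM in the primary screen, cut at about 59% in these data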;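 also: 0% = DMSO wells with substrate and 100% = DMSO wells lacking glucose-6-phosphate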
M18AAP inhibitor – blocks P. falciparum M18 aspartyl aminopeptidase; recombinant PfM18AAP, H-Glu-NHMec fluorogenic cleavage; inhibition, % at 7.35 µM; 290,000 tested, 1.2% active; AID 1822;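 active = inhibition above the campaign mean inhibition over all tested compounds plus 3 SD, cut at about 28% in these data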;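 also: 0% = plate median of test compound wells and 100% = 2 mM ZnCl2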
APOBEC3G inh – APOBEC3G (human) deaminase inhibition. Q9HC16. recombinant A3G, ssDNA deamination FAM/TAMRA fluorescence. inhibition, % at 20 µM. 330,000 tested, 0.28% active. AID 493012;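 active = inhibition of at least 40% at 20 µM, with no more than 30% in the related APOBEC3A deaminase screen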;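 also: plate controls were DMSO wells with A3G for no effect and wells lacking A3G enzyme for full effect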
Target sequence (Q9HC16 whole entry, looked up): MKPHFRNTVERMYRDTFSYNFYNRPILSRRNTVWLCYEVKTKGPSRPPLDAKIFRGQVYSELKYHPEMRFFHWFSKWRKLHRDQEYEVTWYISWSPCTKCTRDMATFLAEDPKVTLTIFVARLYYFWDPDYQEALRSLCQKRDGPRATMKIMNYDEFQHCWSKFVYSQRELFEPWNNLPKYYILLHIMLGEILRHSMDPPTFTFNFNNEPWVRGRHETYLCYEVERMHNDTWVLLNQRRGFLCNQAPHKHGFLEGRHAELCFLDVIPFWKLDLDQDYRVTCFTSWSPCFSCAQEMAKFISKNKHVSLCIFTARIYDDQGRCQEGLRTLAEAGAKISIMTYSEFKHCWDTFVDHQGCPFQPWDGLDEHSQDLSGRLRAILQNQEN
HKDC1 inhibitor – inhibitors of human hexokinase HKDC1 | inhibition, % at 20 µM | AID 493160 | recombinant HKDC1, G6PDH/diaphorase resazurin coupled fluorescence | Q2TB90 | 340,000 tested, 0.16% active;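 active = inhibition above about 35% when tested at 20 µM, limit read from the data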;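 also: plate controls were DMSO wells with enzyme for no effect and DMSO wells lacking enzyme for full effect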
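Test system: recombinant HKDC1 (HK5) hexokinase enzyme, produced in-house / Doses: 20 µM test compound, 1% DMSO / Timing: 90 min, room temperature / Detection: G6PDH/diaphorase-coupled fluorescence, 1 mM NADP, 100 µM resazurin, 525/613 nm / Control set: DMSO wells with and without enzyme mix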
A3A deaminase – blocks human APOBEC3A ssDNA deamination; P31941; recombinant A3A, FAM/TAMRA ssDNA deamination fluorescence; inhibition, % at 20 µM; 330,000 tested, 0.41% active;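 active = at least 40% inhibition at 20 µM here, with at most 30% in a related deaminase screen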;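 also: plate controls were A3A with DMSO for no effect and wells lacking A3A enzyme for full effect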
Target sequence (P31941 whole entry, looked up): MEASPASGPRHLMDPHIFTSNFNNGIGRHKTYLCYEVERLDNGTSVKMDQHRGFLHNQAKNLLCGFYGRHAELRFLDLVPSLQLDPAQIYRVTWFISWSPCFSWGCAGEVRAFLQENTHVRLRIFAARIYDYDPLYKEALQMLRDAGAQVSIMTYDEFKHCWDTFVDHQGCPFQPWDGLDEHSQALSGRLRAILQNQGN
* = called active by the depositor; . = not tested or not shown. The list is not random: actives were taken first. Their share in the collection is about 2.4%.

SMILES	UBC9 SUMO inh	PfGluPho inh	M18AAP inhibitor	APOBEC3G inh	HKDC1 inhibitor	A3A deaminase
COc1ccccc1NC(=O)c1c(NC(=O)CCC(=O)O)sc2c1CCCCC2	17.0	-18.0	20.4	-3.0	-3.9	-3.9
O=C(c1cccn2c(=O)c3cc(Cl)ccc3nc12)N1CCOCC1	52.2*	-3.9	-1.4	-2.6	-2.1	4.6
COc1ccc(S(=O)(=O)N(CC(=O)NC2CC2)C2CCCCC2)cc1Cl	25.2	7.9	5.9	-0.2	-5.8	3.5
Cc1csc(NC(=O)CSc2nc3nc(C)cc(C)n3n2)n1	.	1.1	.	-6.7	-6.9	2.0
Cc1ccccc1/C=N/n1c(COc2ccccc2)n[nH]c1=S	13.6	15.3	12.5	0.5	-1.4	-2.3
Cn1cccc1C1C(C#N)=C(N)OC2=C1C(=O)CCC2 (stereo not given)	5.8	-0.9	28.1*	-3.9	2.5	-0.8
NC(CO)C(=O)NNCc1ccc(O)c(O)c1O (stereo not given)	.	55.4	29.0*	37.5	15.3	17.3
c1ccc2c(C3=NNC(=NC4CC4)SC3)c[nH]c2c1	14.7	10.2	32.0*	-4.1	-3.0	4.0
CCc1nc2c(c(=O)c3ccccc3n2C)c(=O)n1C1CCCCCC1	23.8	-7.2	0.6	-6.7	0.5	-3.8
CC(C)OC(=O)c1c(NC(=O)C2CC=CCC2C(=O)O)sc2c1CCCCC2 (stereo not given)	24.4	-47.9	10.3	-2.1	2.8	5.5
O=C1NC(=S)S/C1=C\c1ccc(SCc2ccco2)o1	62.8*	25.6	36.6*	.	50.6*	.
Cc1cc(NC(=O)Nc2cc(Cl)ccc2C)no1	-0.1	3.1	-2.2	6.2	-2.9	4.1
COc1ccc(CCn2c(N)c(C(=O)NCc3ccco3)c3nc4ccccc4nc32)cc1OC	99.5	51.1	25.6	-2.7	17.9	0.6
CN(C)C1(CN=Cc2cc(Cl)cc([N+](=O)[O-])c2O)CCCCC1	14.1	14.6	29.7*	2.3	8.8	16.2
Cn1c(-c2ccc(C=O)s2)nc2ccccc21	56.2*	-3.0	-0.7	-4.2	-7.2	-2.1
CCCCCOc1ccc(Br)cc1/C(C)=N/NC1=NCCN1	-8.0	6.4	0.5	-3.3	2.8	1.8
O=C(NC1(O)C(=O)c2ccccc2C1=O)c1ccccc1	83.9*	14.4	-3.4	1.9	-16.5	3.9
COC(=O)Nc1ccc2c(c1)OCO2	5.1	12.5	9.8	-4.2	6.2	-2.8
c1ccc(-c2cc3ccccc3[nH]2)cc1	0.2	21.8	15.2	-4.3	-2.2	3.0
COc1ccc(CCn2c(N)c(C(=O)NCc3ccco3)c3nc4ccccc4nc32)cc1	100.1*	22.3	12.9	-4.5	25.7	-3.3
O=C1c2ccccc2C(=O)N1CCSc1ncn[nH]1	10.5	-20.6	21.0	-5.0	-0.7	-3.0
CC(=O)C1=C(C)NC(SCC(N)=O)=C(C#N)C1c1ccco1 (stereo not given)	14.7	7.2	1.2	-3.7	5.6	1.8
Cc1cccc2c3c([nH]c12)CCN(C)C3	3.1	2.3	28.7*	-0.4	4.6	0.8
COc1ccc(NC(=O)c2cccc(N3C(=O)NC4CC3(C)Oc3ccccc34)c2)cc1 (stereo not given)	12.1	3.6	1.8	-2.3	0.4	-0.7
Cc1ccc(C)c(/C=N/Nc2nc3ccccc3c(=O)n2O)c1	5.4	18.8	30.9*	6.9	-6.3	-3.1
SMILES	UBC9 SUMO inh	PfGluPho inh	M18AAP inhibitor	APOBEC3G inh	HKDC1 inhibitor	A3A deaminase
CCC(CC)C1C(C#N)=C(N)SC(N)=C1C#N	23.0	26.4	31.0*	-6.1	-0.5	-4.1
CC(C)(C)N1C(=O)Cc2c1nc(N)c1c(N)nc(N3CCCCC3CO)c(C#N)c21 (stereo not given)	100.1*	88.8*	13.8	-8.7	24.7	-3.9
Cc1[nH][nH]c(=O)c1C(c1ccc(O)c([N+](=O)[O-])c1)c1c(C)[nH][nH]c1=O	-8.3	8.0	31.2*	-7.1	-5.5	-0.6
CCOC(=O)COc1ccccc1/C=C\[N+](=O)[O-]	6.2	33.3	31.7*	.	1.4	.
COCCCNC(=S)N/N=C/c1ccc(O)cc1	16.8	-6.6	9.4	-4.2	-1.7	-3.9
CCN1C(=O)/C(=C2\C=Cc3ccccc3N2CC)SC1=S	-5.5	1.2	2.8	26.6	-2.4	13.4
O=C1C=C(NCCN2CCOCC2)C(=O)c2cnccc21	84.2*	.	4.4	.	.	.
CCOC(=O)c1cnc(Nc2nc3ccccc3o2)nc1CN1CCN(C)CC1	-6.0	2.5	61.0*	.	-3.8	.
CC(C)(C)c1ccc(CSc2nnc(-c3ccccn3)n2Cc2ccco2)cc1	-41.6	36.5	-3.3	-0.8	-0.5	1.9
CC(C)N(C(=O)Nc1ccc2nsnc2c1)C(C)C	99.8*	55.0	16.1	29.4	17.6	38.3
Cc1cc(C(=O)N/N=C/c2ccc(-c3ccc(C)c(Cl)c3)o2)n[nH]1	57.7*	-5.7	4.3	-12.2	-9.8	-1.6
O=C(O)C1CSC(c2coc3ccccc3c2=O)N1 (stereo not given)	20.4	-1.6	28.7*	-7.7	-7.2	-1.5
CCOC(=O)c1ccc(NC(=O)CSc2nc(N)c(NC(=O)c3ccc(Br)o3)c(=O)[nH]2)cc1	23.3	-33.2	-0.5	-8.9	2.2	-0.9
CC(=O)Nc1ccc(SCc2ncc(-c3ccccc3)o2)cc1	9.0	1.0	4.2	-7.2	-6.3	-2.3
CC1(C)Cc2c(sc3nc(-c4cc5ccccc5o4)n(N)c(=O)c23)CO1	21.9	5.6	13.7	-7.5	-1.8	-2.0
Cc1ccc(N2CCN(C(=S)c3ccc(-c4cccc([N+](=O)[O-])c4)o3)CC2)cc1	1.2	30.1	30.1*	3.6	-11.0	-2.4
Cc1ccc(NC(=O)CN2C(=O)S/C(=C\c3cccn3-c3cccc(C(=O)O)c3)C2=O)cc1C	64.4*	-0.7	0.8	-0.1	-1.5	12.6
Cc1ccc([N+](=O)[O-])cc1S(=O)(=O)NCCc1cn2ccccc2n1	-18.8	-3.1	-1.9	0.8	-6.3	3.9
CCc1ccc2nc(NC(=O)Cn3cnc4ccccc4c3=O)sc2c1	50.3*	5.5	-3.9	9.6	-3.3	18.2
O=C(NNc1ccc([N+](=O)[O-])cc1)C1C2CCCCC21 (stereo not given)	3.7	-0.7	58.9*	-9.1	-15.9	-5.0
Cc1ccc(-c2nn(-c3ccccc3)cc2C=C2C(=O)CC(C)(C)CC2=O)cc1	11.5	18.1	-2.4	-4.6	16.8	4.2
Cc1ccsc1/C=N/NC(=O)CC(=O)NCC(C)C	10.4	-9.3	-1.0	-9.0	11.0	3.2
Oc1ccc(C=Nc2ccc3ncccc3c2)c(O)c1	65.4*	.	15.6	-0.9	.	1.0
Cc1cc(C)n2nc(C(=O)Nc3c(C)nn(Cc4ccc(F)cc4)c3C)cc2n1	22.6	15.6	5.1	3.8	2.0	12.1
O=C(CSc1ncn[nH]1)NCc1ccccc1Cl	-17.7	2.3	29.1*	-2.0	-7.0	-7.1
